Laboratory results published in ChEMBL document CHEMBL4609977, “Synthesis of natural product-like polyprenylated phenols and quinones: Evaluation of their neuroprotective activities” (Bioorg Med Chem, 2020).

Columns and labels:
[1] = biological target: T1, Amine oxidase [flavin-containing] B (Homo sapiens, UniProt P27338); experiment: (§1) Inhibition of recombinant human MAO-B expressed in baculovirus infected BTI insect cells assessed as reduction in formation of 4-quinolinol at 25 uM using kynuramine as substrate preincubated with substrate for 10 mins followed by enzyme addition and measured after 20 mins by fluorescence based microplate reader assay relative to control
T1 sequence (P27338 whole entry): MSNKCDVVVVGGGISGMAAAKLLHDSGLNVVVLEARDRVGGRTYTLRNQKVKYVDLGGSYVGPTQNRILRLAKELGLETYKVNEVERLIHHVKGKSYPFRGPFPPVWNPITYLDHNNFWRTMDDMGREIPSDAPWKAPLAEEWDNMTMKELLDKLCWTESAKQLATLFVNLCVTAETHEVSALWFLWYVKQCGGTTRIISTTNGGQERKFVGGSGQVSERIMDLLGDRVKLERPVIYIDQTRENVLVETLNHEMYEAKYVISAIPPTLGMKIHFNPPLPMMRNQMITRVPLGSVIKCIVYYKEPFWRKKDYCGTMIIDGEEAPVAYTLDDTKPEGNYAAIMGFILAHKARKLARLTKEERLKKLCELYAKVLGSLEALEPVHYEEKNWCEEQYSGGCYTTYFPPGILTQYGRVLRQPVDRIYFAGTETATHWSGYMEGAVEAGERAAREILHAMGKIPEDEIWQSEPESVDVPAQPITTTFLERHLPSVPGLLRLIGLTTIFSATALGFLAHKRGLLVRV

[2] = biological target: T1, Amine oxidase [flavin-containing] B; experiment: as §1, with “4-quinolinol” for “4-quinolinol at 25 uM”, “assay” for “assay relative to control”
[3] = Solubility of compound at >=25 uM; assay type: physicochemical
SH-SY5Y [4] = experiment: Neuroprotective activity against H2O2-induced cytotoxicity in human SH-SY5Y cells assessed as increase in cell viability measured after 24 hrs by MTT assay; assay type: functional, cell-based
Summary of the method: (§2)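 SH-SY5Y cells were seeded at 5.0 × 10⁴ cells/well and given 24 h attachment. Compound (DMSO final <0.5%) and H₂O₂ (final 500 μM) were added together in serum-free E-MEM/F12 and left 24 h at 37 °C, 5% CO₂. Viability was by MTT (5 mg/mL, 24 h, absorbance 595 nm). Luteolin was the positive control. Mean ± SD, n = 3; one-way ANOVA with Dunnett's test against H₂O₂ alone.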

SH-SY5Y [5] = experiment: Cytotoxicity against human SH-SY5Y cells assessed as effect on cell viability at 10 uM measured after 24 hrs by MTT assay; assay type: cell-based
Summary of the method: (§3)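 SH-SY5Y cells (ECACC) were seeded at 5.0 × 10⁴ cells/well and grown 24 h in E-MEM/F12 with 0.3% FBS. Compound in DMSO (final <0.5%) was added in serum-free medium without H₂O₂ and incubated 24 h at 37 °C, 5% CO₂. Viability was read by MTT (5 mg/mL, 24 h, A595). Mean ± SD, n = 3.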

SH-SY5Y [6] = experiment: Neuroprotective activity against H2O2-induced cytotoxicity in human SH-SY5Y cells assessed as increase in cell viability at 10 uM measured after 24 hrs by MTT assay relative to H2O2-treated control; assay type: functional; summary of the method: as §2
[7] = biological target: T1, Amine oxidase [flavin-containing] B; experiment: Tight-binding competitive inhibition of recombinant human MAO-B expressed in baculovirus infected BTI insect cells at varying substrate concentration and IC50 of compound by tight-binding inhibition based assay
Summary of the method: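 For recombinant human MAO-B with kynuramine as substrate (fluorescent 4-quinolinol read-out), IC50 values were determined at different substrate concentrations and then plotted against substrate concentration to assess tight-binding competitive inhibition.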

[8] = biological target: T1, Amine oxidase [flavin-containing] B; experiment: Mixed inhibition of recombinant human MAO-B expressed in baculovirus infected BTI insect cells at 0.32 to 2.6 uM by Lineweaver-Burk plot analysis
[9] = Cytotoxicity against human SH-SY5Y cells assessed as cell viability at 10 uM measured after 24 hrs by MTT assay relative to control; assay type: cell-based; settings: read-out: Activity; summary of the method: as §3
[10] = Cytotoxicity against human SH-SY5Y cells assessed as cell viability at 5 uM measured after 24 hrs by MTT assay relative to control; assay type: cell-based; settings: read-out: Activity; summary of the method: as §3
[11] = biological target: T1, Amine oxidase [flavin-containing] B; experiment: Mixed inhibition of recombinant human MAO-B expressed in baculovirus infected BTI insect cells at 0.7 to 2.8 uM by Lineweaver-Burk plot analysis

Question: For CC(C)=CCC/C(C)=C/CC/C(C)=C/Cc1c(C)c(C=O)c(O)c(C/C=C(\C)CC/C=C(\C)CCC=C(C)C)c1O, which inhibition at 25 µM [1] is on record?
Answer: The inhibition at 25 µM was 48.8%.

Question: What about the IC50 [2] of the same compound?
Answer: Its IC50 is “Nd(Insoluble)”.

Question: What about the solubility [3] of the same compound?
Answer: Its solubility is “Insoluble”.

Question: Which inhibition at 25 µM [1] does the source give for COc1c(C)c(CC=C(C)C)c(OC)c(OC)c1OC here?
Answer: Its inhibition at 25 µM is 7.2%.

Question: Which inhibition at 25 µM [1] does the source give for COc1c(C)c(C/C=C(\C)CCC=C(C)C)c(OC)c(OC)c1OC here?
Answer: Its inhibition at 25 µM is 38%.

Question: Which inhibition at 25 µM [1] does the source give for COc1cc(C)c(C/C=C(\C)CC/C=C(\C)CCC=C(C)C)c(OC)c1 here?
Answer: The inhibition at 25 µM was 10.8%.

Question: For CC(C)=CCC/C(C)=C/Cc1c(C)cc(O)cc1O, which inhibition at 25 µM [1] is on record?
Answer: The inhibition at 25 µM was 30.7%.

Question: For CC(C)=CCC/C(C)=C/Cc1c(C)cc(O)c(O)c1O, which inhibition at 25 µM [1] is on record?
Answer: Its inhibition at 25 µM is 88.7%.

Question: And the IC50 ([2]; read-out: IC50)?
Answer: Its IC50 is 10.5 µM.

Question: What does the source list for CC(C)=CCC/C(C)=C/CC/C(C)=C/Cc1c(C)cc(O)c(O)c1O?
Answer: Activity (SH-SY5Y [4]): Dose-dependent effect; inhibition at 25 µM [1]: 97.8%; Activity (SH-SY5Y [5]): Non-Toxic; Activity (SH-SY5Y [6]): >20%; inhibition (INH) [7]: Active; inhibition (INH) [8]: Active; IC50 ([2]; read-out: IC50): 1.3 µM

Question: Which inhibition at 25 µM [1] does the source give for CC(C)=CCc1c(O)cc(O)c(C=O)c1C here?
Answer: Its inhibition at 25 µM is 36.3%.

Question: For CC(C)=CCC/C(C)=C/CC1=C(C)C(=O)C(O)=C(O)C1=O, which inhibition at 25 µM [1] is on record?
Answer: The inhibition at 25 µM was 92.2%.

Question: What about the IC50 ([2]; read-out: IC50) of the same compound?
Answer: Its IC50 is 1.4 µM.

Question: Which inhibition at 25 µM [1] does the source give for CC(C)=CCC/C(C)=C/Cc1c(O)cc(O)c(C=O)c1C here?
Answer: Its inhibition at 25 µM is 77.4%.

Question: And the IC50 ([2]; read-out: IC50)?
Answer: Its IC50 is 19.7 µM.

Question: Which inhibition at 25 µM [1] does the source give for COc1cc(C)c(CC=C(C)C)c(OC)c1OC here?
Answer: The inhibition at 25 µM was 18.6%.

Question: For COc1cc(C)c(C/C=C(\C)CCC=C(C)C)c(OC)c1OC, which inhibition at 25 µM [1] is on record?
Answer: The inhibition at 25 µM was 5.9%.

Question: Which inhibition at 25 µM [1] does the source give for COc1cc(C)c(C/C=C(\C)CC/C=C(\C)CCC=C(C)C)c(OC)c1OC here?
Answer: The inhibition at 25 µM was 34.9%.

Question: For CC(C)=CCc1c(C)cc(O)c(O)c1O, which inhibition at 25 µM [1] is on record?
Answer: Its inhibition at 25 µM is 32.7%.

Question: For CC(C)=CCC/C(C)=C/CC/C(C)=C/Cc1c(C)cc(O)cc1O, which inhibition at 25 µM [1] is on record?
Answer: The inhibition at 25 µM was 96.4%.

Question: And the IC50 ([2]; read-out: IC50)?
Answer: Its IC50 is 9.2 µM.

Question: What about the viability at 24 h, 10 µM [9] of the same compound?
Answer: Its viability at 24 h, 10 µM is 60%.

Question: And the viability at 24 h, 5 µM [10]?
Answer: Its viability at 24 h, 5 µM is 63%.

Question: Which inhibition at 25 µM [1] does the source give for CC(C)=CCC/C(C)=C/CC/C(C)=C/Cc1c(O)cc(O)c(C(=O)O)c1C here?
Answer: The inhibition at 25 µM was 49.2%.

Question: And the IC50 ([2]; read-out: IC50)?
Answer: The IC50 was 26.5 µM.

Question: Which results are given for CC(C)=CCC/C(C)=C/CC/C(C)=C/Cc1c(O)cc(O)c(C=O)c1C?
Answer: Activity (SH-SY5Y [4]): Dose-dependent effect; inhibition at 25 µM [1]: 91.2%; Activity (SH-SY5Y [5]): Non-Toxic; Activity (SH-SY5Y [6]): >20%; IC50 ([2]; read-out: IC50): 2.3 µM

Question: For COc1cc(C)c(CC=C(C)C)c(OC)c1, which inhibition at 25 µM [1] is on record?
Answer: Its inhibition at 25 µM is 5.4%.

Question: For CC(C)=CCC/C(C)=C/CC/C(C)=C/CC1=C(C)C(=O)C(O)=C(O)C1=O, which Activity (SH-SY5Y [4]) is on record?
Answer: Its Activity is “Dose-dependent effect”.

Question: And the inhibition at 25 µM [1]?
Answer: The inhibition at 25 µM was 93.1%.

Question: What about the Activity (SH-SY5Y [5]) of the same compound?
Answer: Its Activity is “Non-Toxic”.

Question: And the “inhibition (INH)” value [11]?
Answer: Its value is “Active”.

Question: And the Activity (SH-SY5Y [6])?
Answer: Its Activity is greater than 20%.

Question: And the “inhibition (INH)” value [7]?
Answer: The value was “Active”.

Question: What about the IC50 ([2]; read-out: IC50) of the same compound?
Answer: The IC50 was 1.3 µM.

Question: Which inhibition at 25 µM [1] does the source give for CC(C)=CCC1=C(C)C(=O)C(O)=C(O)C1=O here?
Answer: Its inhibition at 25 µM is 38.3%.

Question: For CC(C)=CCC/C(C)=C/Cc1c(C)c(C=O)c(O)c(C/C=C(\C)CCC=C(C)C)c1O, which inhibition at 25 µM [1] is on record?
Answer: Its inhibition at 25 µM is 48.1%.

Question: What about the IC50 [2] of the same compound?
Answer: The IC50 was “Nd(Insoluble)”.

Question: And the solubility [3]?
Answer: Its solubility is “Insoluble”.

Question: Which inhibition at 25 µM [1] does the source give for CC(C)=CCc1c(O)cc(O)c(C(=O)O)c1C here?
Answer: Its inhibition at 25 µM is 16.3%.

Question: For COc1c(C)c(C/C=C(\C)CC/C=C(\C)CCC=C(C)C)c(OC)c(OC)c1OC, which inhibition at 25 µM [1] is on record?
Answer: Its inhibition at 25 µM is 15.2%.

Question: With CC(C)=CCC/C(C)=C/Cc1c(O)cc(O)c(C(=O)O)c1C as the compound, how does the inhibition at 25 µM [1] read?
Answer: Its inhibition at 25 µM is 31.2%.

Question: What does the source list for CC(C)=CCc1c(C)c(C=O)c(O)c(CC=C(C)C)c1O?
Answer: inhibition at 25 µM [1]: 84.7%; IC50 ([2]; read-out: IC50): 5.5 µM

Question: For CC(C)=CCc1c(C)cc(O)cc1O, which inhibition at 25 µM [1] is on record?
Answer: The inhibition at 25 µM was 4.2%.
